Assay results pooled from the literature.
Compare with care: the assays were run in different laboratories.
PTGS2: Prostaglandin G/H synthase 2 (PTGS2, Ovis aries, UniProt P79208)
MLNR: Motilin receptor (MLNR, Homo sapiens, UniProt O43193)
GSK3B: Glycogen synthase kinase-3 beta (GSK3B, Homo sapiens, UniProt P49841)
AVPR1A: Vasopressin V1a receptor (AVPR1A, Homo sapiens, UniProt P37288)

| SMILES | target | assay | system | conditions | inhibition |
| --- | --- | --- | --- | --- | --- |
| CNc1cc(Oc2cc(C(=O)Nc3cc(N4CCN(C)CC4)cc(C(F)(F)F)c3)ccc2C)ncn1 | 1-phosphatidylinositol 3-phosphate 5-kinase (PIKFYVE, Homo sapiens, UniProt Q9Y2I7) | target engagement in cells, inhibitor, chemoproteomics | Huh-7 | 1 µM | -98.4% |
| O=c1c(O)c(-c2ccc(O)cc2)oc2cc(O)cc(O)c12 | PTGS2 | enzyme activity, inhibitor, absorbance | – | 50 µM | 52.2% |
| CN(C)C1CCN(CC#Cc2nn(C3CCCC3)c3nc(NCc4ccccc4)ncc23)C1 (centres unmarked) | MAP kinase-activated protein kinase 2 (MAPKAPK2, Homo sapiens, UniProt P49137) | enzyme activity, inhibitor, FRET | – | 0.1 µM | -2% |
| CS(=O)(=O)Nc1cccc(-c2csc(NC(=O)CSc3nc4nccnc4c(=O)n3CCc3ccccc3)n2)c1 | Phosphatidylinositol 4-kinase type 2-beta (PI4K2B, Homo sapiens, UniProt Q8TCG2) | enzyme activity, inhibitor | – | 10 µM | -5% |
| COc1cc(NC(C)=O)c(Cl)cc1C(=O)Nc1nccs1 | MLNR | cell-free assay | – | 10 µM | 21.6% |
| C[C@@H]1O[C@@H](O[C@H]2[C@H](Oc3c(-c4ccc(O)cc4)oc4cc(O)cc(O)c4c3=O)O[C@H](CO[C@@H]3O[C@H](CO)[C@@H](O)[C@H](O)[C@H]3O)[C@@H](O)[C@@H]2O)[C@H](O)[C@H](O)[C@H]1O | PTGS2 | enzyme activity, inhibitor, absorbance | – | 50 µM | 57.7% |
| O=c1c(-c2ccc(O)cc2)coc2cc(O)ccc12 | GSK3B | enzyme activity, inhibitor, ADP detection | – | 100 µM | 59.2% |
| O=c1c(O)c(-c2ccc(O)cc2)oc2cc(O[C@@H]3O[C@H](CO)[C@@H](O)[C@H](O)[C@H]3O)cc(O)c12 | PTGS2 | enzyme activity, inhibitor, absorbance | – | 50 µM | 66.3% |
| Cc1c(C(N)=O)cc([N+](=O)[O-])cc1[N+](=O)[O-] | GSK3B | enzyme activity, inhibitor, ADP detection | – | 100 µM | 17.1% |
| O=c1c(O[C@@H]2O[C@H](CO)[C@@H](O)[C@H](O)[C@H]2O)c(-c2ccc(O)cc2)oc2cc(O[C@@H]3O[C@H](CO)[C@@H](O)[C@H](O)[C@H]3O)cc(O)c12 | PTGS2 | enzyme activity, inhibitor, absorbance | – | 50 µM | 54.8% |
| O=C1OC(CN2CCOCC2)CN1/N=C/c1ccc([N+](=O)[O-])o1 (centres unmarked) | GSK3B | enzyme activity, inhibitor, ADP detection | – | 100 µM | 20.2% |
| O=C1N=C(N2CCCCN2)S/C1=C\c1ccc(F)cc1O | AVPR1A | ligand displacement, radioligand | – | 10 µM | < 10% |
| CC(=O)c1nn(CC(=O)N2C[C@H](F)C[C@H]2C(=O)Nc2cccc(Br)n2)c2ccc(-c3cnc(C)nc3)cc12 | Cathepsin G (CTSG, Homo sapiens, UniProt P08311) | enzyme activity, inhibitor | – | 10 µM | 0.4% |
| O=C([O-])c1ccccc1-c1c2cc(I)c(=O)c(I)c-2oc2c(I)c([O-])c(I)cc12.[Na+].[Na+] | GSK3B | enzyme activity, inhibitor, ADP detection | – | 100 µM | 87.5% |
| CCN(CC)c1ccc(C2=NNC(=O)CC2C)cc1[N+](=O)[O-] (centres unmarked) | High affinity cGMP-specific 3',5'-cyclic phosphodiesterase 9A (PDE9A, Homo sapiens, UniProt O76083) | enzyme activity, inhibitor | – | 0.1 µM | 2% |
| Ic1cccc2cnccc12 | Protein mono-ADP-ribosyltransferase PARP11 (PARP11, Homo sapiens, UniProt Q9NR21) | enzyme activity, inhibitor | – | 10 µM | 26% |
| O=C(C1CCCCC1)N1CC(=O)N2CCc3ccccc3C2C1 (centres unmarked) | GSK3B | enzyme activity, inhibitor, ADP detection | – | 100 µM | 8.2% |
| O=C(c1ccc(Cl)cc1)N(Cc1ccccc1)C1CCCCC1 | AVPR1A | cell-free assay | – | 10 µM | 47.7% |
| NC(=O)N/N=C/c1ccc([N+](=O)[O-])o1 | GSK3B | enzyme activity, inhibitor, ADP detection | – | 100 µM | 31% |
| Oc1cccc(Nc2nc(-c3ccc(F)cc3F)cs2)c1 | MLNR | cell-free assay | – | 10 µM | 6.5% |
